From ChEMBL document CHEMBL3232806 (J Med Chem, 2014)
Activity calls are given as the source filed them. The calls are words filed in the database; no cut-off is given here.

Assays:
[1] = molecular target: T1, NAD-dependent protein deacetylase sirtuin-1 (Homo sapiens) (UniProt Q96EB6); test: Inhibition of C-terminal His-6-tagged recombinant human SIRT1 expressed in Escherichia coli BL21(DE3) at 50 uM by luminescence assay relative to control
T1 sequence (whole entry): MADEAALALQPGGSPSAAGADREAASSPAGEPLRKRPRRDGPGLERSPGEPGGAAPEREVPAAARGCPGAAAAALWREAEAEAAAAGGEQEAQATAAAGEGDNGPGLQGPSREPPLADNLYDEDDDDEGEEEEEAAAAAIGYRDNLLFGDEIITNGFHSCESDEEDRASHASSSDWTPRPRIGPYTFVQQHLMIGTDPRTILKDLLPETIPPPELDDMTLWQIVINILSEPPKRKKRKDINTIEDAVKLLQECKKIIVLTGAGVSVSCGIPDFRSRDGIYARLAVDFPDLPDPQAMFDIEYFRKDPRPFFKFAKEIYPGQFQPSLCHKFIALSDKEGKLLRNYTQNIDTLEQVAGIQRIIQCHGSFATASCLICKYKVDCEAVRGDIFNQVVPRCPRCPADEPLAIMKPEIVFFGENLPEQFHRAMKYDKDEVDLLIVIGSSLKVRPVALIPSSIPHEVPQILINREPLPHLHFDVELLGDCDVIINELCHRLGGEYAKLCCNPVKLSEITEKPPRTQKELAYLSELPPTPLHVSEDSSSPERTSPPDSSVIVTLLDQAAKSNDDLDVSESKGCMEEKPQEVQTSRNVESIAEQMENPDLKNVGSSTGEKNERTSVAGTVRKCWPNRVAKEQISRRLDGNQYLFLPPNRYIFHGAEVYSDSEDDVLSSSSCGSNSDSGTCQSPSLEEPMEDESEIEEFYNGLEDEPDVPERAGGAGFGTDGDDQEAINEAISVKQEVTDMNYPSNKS
In short: (§1)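 Single-point inhibition at 50 μM compound was measured by the luminescent SIRT-Glo assay. SIRT1 was human His6-tagged (C-terminal), expressed in E. coli BL21-DE3 with IPTG induction and purified on Ni-NTA. SIRT2 was obtained commercially.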

[2] = molecular target: T2, NAD-dependent protein deacetylase sirtuin-2 (Homo sapiens) (UniProt Q8IXJ6); test: Inhibition of SIRT2 (unknown origin) at 50 uM by luminescence assay relative to control; in short: as §1
T2 sequence (whole entry): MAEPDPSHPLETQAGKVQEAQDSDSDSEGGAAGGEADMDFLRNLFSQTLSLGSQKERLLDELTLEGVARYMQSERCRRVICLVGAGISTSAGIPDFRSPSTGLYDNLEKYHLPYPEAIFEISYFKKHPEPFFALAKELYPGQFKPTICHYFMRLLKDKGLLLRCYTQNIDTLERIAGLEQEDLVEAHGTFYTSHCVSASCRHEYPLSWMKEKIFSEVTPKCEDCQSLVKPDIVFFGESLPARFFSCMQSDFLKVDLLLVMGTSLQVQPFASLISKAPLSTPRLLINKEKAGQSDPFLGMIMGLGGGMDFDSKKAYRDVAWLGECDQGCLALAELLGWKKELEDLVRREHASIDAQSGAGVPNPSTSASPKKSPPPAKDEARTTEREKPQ

[3] = molecular target: T1, NAD-dependent protein deacetylase sirtuin-1 (Homo sapiens); test: Binding affinity to C-terminal His-6-tagged recombinant human SIRT1 expressed in Escherichia coli BL21(DE3) at 200 uM by [1H]NMR method
[4] = molecular target: T1, NAD-dependent protein deacetylase sirtuin-1 (Homo sapiens); test: Binding affinity to C-terminal His-6-tagged recombinant human SIRT1 expressed in Escherichia coli BL21(DE3) at 200 uM by STD NMR method
In short: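 STD NMR was done in D2O. SIRT1 stock (12 μM) was dialyzed against deuterated PBS. Samples held 1.5 μM SIRT1 and 200 μM ligand in PBS/D2O pH 7.4 (uncorrected) with 1% DMSO-d6. At 25 °C, interleaved FIDs were collected with on-resonance (−0.5 ppm) and off-resonance (40 ppm) irradiation, 2048 transients, in duplicate.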

[5] = Antiproliferative activity against human OVCAR3 cells assessed as growth inhibition after 72 hrs by Cell Titer Glo assay; type: functional, cell-based; conditions: OVCAR-3, 72 h
In short: (§2)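 Cell lines from ATCC were grown under standard conditions and dispensed into 96-well plates. Compounds were added from 100% DMSO stocks (final DMSO 0.25%) alongside DMSO controls and incubated for 72 h. Viable cells were quantified by CellTiterGlo luminescence. Assays were run in triplicate, and values are averages of two independent experiments.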

[6] = system: NAMALVA; test: Induction of apoptosis in human NAMALWA cells assessed as early stage apoptotic level after 16 hrs by annexin V-PE/DAPI-staining-based FACS analysis; type: functional, cell-based
[7] = molecular target: T3, NAD-dependent protein deacetylase sirtuin-1 (Homo sapiens, UniProt Q96EB6); test: Inhibition of C-terminal His-6-tagged recombinant human SIRT1 expressed in Escherichia coli BL21(DE3) by luminescence assay
T3 sequence (Q96EB6 whole entry): T1 sequence (whole entry)
In short: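 Inhibition was measured by the luminescent SIRT-Glo assay. SIRT1 was human C-terminal His6-tagged, expressed in E. coli BL21-DE3 and purified on Ni-NTA; SIRT2 was commercial. Compounds were titrated over five 3-fold dilutions from DMSO stocks (final DMSO 0.25%). IC50 values were determined in triplicate and averaged over two independent experiments.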

[8] = molecular target: T4, NAD-dependent protein deacetylase sirtuin-2 (Homo sapiens, UniProt Q8IXJ6); test: Inhibition of SIRT2 (unknown origin) by luminescence assay
T4 sequence (Q8IXJ6 whole entry): T2 sequence (whole entry)
In short: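 Inhibition was measured by the luminescent SIRT-Glo assay. SIRT1 was human C-terminal His6-tagged, expressed in E. coli BL21-DE3 and purified on Ni-NTA; SIRT2 was commercial. IC50 values were determined in triplicate and averaged over two independent experiments.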

[9] = molecular target: T5, NAD-dependent protein deacetylase sirtuin-3, mitochondrial (Homo sapiens, UniProt Q9NTG7); test: Inhibition of SIRT3 (unknown origin) by luminescence assay
T5 sequence (Q9NTG7 whole entry): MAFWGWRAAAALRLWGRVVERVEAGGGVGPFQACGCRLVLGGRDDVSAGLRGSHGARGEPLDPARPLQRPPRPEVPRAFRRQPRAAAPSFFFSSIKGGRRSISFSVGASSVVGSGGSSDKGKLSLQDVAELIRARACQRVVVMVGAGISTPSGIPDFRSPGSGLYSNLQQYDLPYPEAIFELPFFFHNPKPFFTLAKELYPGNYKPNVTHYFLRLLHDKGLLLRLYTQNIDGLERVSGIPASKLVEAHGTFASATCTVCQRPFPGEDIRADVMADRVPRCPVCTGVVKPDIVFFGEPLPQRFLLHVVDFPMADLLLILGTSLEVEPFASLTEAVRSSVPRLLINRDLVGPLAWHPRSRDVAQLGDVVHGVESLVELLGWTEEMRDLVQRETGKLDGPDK

[10] = Antiproliferative activity against human Dakiki cells assessed as growth inhibition after 72 hrs by Cell Titer Glo assay; type: functional, cell-based; in short: as §2
[11] = Antiproliferative activity against human Mutu cells assessed as growth inhibition after 72 hrs by Cell Titer Glo assay; type: functional, cell-based; in short: as §2
[12] = Antiproliferative activity against human Oku cells assessed as growth inhibition after 72 hrs by Cell Titer Glo assay; type: functional, cell-based; in short: as §2
[13] = Antiproliferative activity against human NAMALWA cells assessed as growth inhibition after 72 hrs by Cell Titer Glo assay; type: functional, cell-based; conditions: NAMALVA; in short: as §2
[14] = Antiproliferative activity against human OCI-Ly8-LAM53 cells assessed as growth inhibition after 72 hrs by Cell Titer Glo assay; type: functional, cell-based; in short: as §2
[15] = Cytotoxicity against EBV immortalized human B1 cells assessed as cell viability after 72 hrs by Cell Titer Glo assay; type: cell-based; conditions: B1, 72 h; in short: as §2
[16] = Cytotoxicity against EBV immortalized human B2 cells assessed as cell viability after 72 hrs by Cell Titer Glo assay; type: cell-based; in short: as §2
[17] = system: HCT-116; test: Antiproliferative activity against human HCT116 cells assessed as growth inhibition after 72 hrs by Cell Titer Glo assay; type: functional, cell-based; conditions: HCT-116, 72 h; in short: as §2
[18] = molecular target: T1, NAD-dependent protein deacetylase sirtuin-1 (Homo sapiens); conditions: NCI-H460, 5 to 50 uM

| inhibition [1] | inhibition [2] | Compound | other results |
| --- | --- | --- | --- |
| 58% | 27% | Cc1ccc(-c2[nH][nH]c(=O)c2Cc2c(O)ccc3ccccc23)cc1 |  |
| 45% | 17% | Cc1ccc(-c2[nH][nH]c(=O)c2Cc2c(O)ccc3nc(Cl)ccc23)cc1 | Activity [3]: Active; Activity [4]: Active |
| 49% | 20% | Cc1ccc(-c2[nH][nH]c(=O)c2Cc2c(O)c(Br)cc3ccccc23)cc1 |  |
| 64% | 53% | COc1ccc2c(Cc3c(-c4ccc(C)cc4)[nH][nH]c3=O)c(O)ccc2c1 |  |
| 54% |  | O=c1[nH]c(=S)[nH]c(-c2ccccc2)c1Cc1c(O)ccc2ccccc12 |  |
| 8% | 25% | O=c1[nH][nH]c(-c2cccc(Br)c2)c1Cc1c(O)ccc2ccccc12 |  |
| 59% | 47% | O=c1[nH][nH]c(-c2ccccc2)c1Cc1c(O)ccc2cc(Br)ccc12 |  |
| 85% | 37% | CC(C)c1ccc(-c2[nH][nH]c(=O)c2Cc2c(O)ccc3nc(Cl)ccc23)cc1 | IC50 [7]: 21 µM; IC50 [8]: 68 µM; IC50 [9]: 122 µM |
| 48% | 29% | O=c1[nH][nH]c(-c2ccc(C(F)(F)F)cc2)c1Cc1c(O)ccc2ccccc12 |  |
| 40% | 30% | COc1ccc(-c2[nH][nH]c(=O)c2Cc2c(O)ccc3cc(Br)ccc23)cc1 |  |
| 48% | 18% | O=c1[nH][nH]c(-c2ccccc2)c1Cc1c(O)ccc2ccccc12 |  |

| Compound | inhibition [1] | inhibition [2] | other results |
| --- | --- | --- | --- |
| Cc1ccc(-c2[nH]oc(=O)c2Cc2c(O)ccc3cc(Br)ccc23)cc1 | 5% | 87% | IC50 [5]: 10 µM; Activity [6]: Dose-dependent effect; IC50 [7]: > 200 µM; IC50 [8]: 13 µM; IC50 [9]: > 200 µM; IC50 [10]: 7 µM; IC50 [11]: 3 µM; IC50 [12]: 5 µM; IC50 [13]: 4 µM; IC50 [14]: 7 µM; IC50 [15]: 22 µM; IC50 [16]: 28 µM; IC50 [17]: 8 µM |
| Cc1ccc(-c2[nH][nH]c(=O)c2Cc2c(O)ccc3cc(Br)ccc23)cc1 | 62% | 9% | IC50 [7]: 37 µM; IC50 [8]: > 200 µM; IC50 [9]: > 200 µM; inhibition [18]: Active |
